Source: PubChem
In the library only some 6.4% were active in any assay of this set; here they are far more common.
Jurkat viability – cytotoxicity toward Jurkat cells; Jurkat E6.1 viability, ATP luminescence, 48 h; inhibition, % at 4 µM; 56,000 tested, 1.2% active;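 active means inhibition above the mean inhibition of all tested compounds plus 3 SD, cut at about 28% in these data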
Lung fibro prol – blocks proliferation of human lung fibroblasts | viability, % at 10 µM | LL 47 human lung fibroblast viability, ATP luminescence; active compounds read low | 85,000 tested, 1.1% active;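 active means viability at or below 50% in the single dose screen; inactive means viability above 50%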;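 further: compound exposure lasted 72 h before the ATP readout; 100% = median luminescence of untreated cell-only wells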
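Test system: LL 47 human lung fibroblasts; Quantity: 1,150 cells/well; Buffer or medium: IMEM plus 15% FBS; Dosing: tenfold compound dosing solution, DMSO at 0.1%; Timing: overnight cell rest, 72 h compound treatment at 37 °C; Detection: ATP-based CellTiter-Glo luminescent readout; Read-out basis: viability percentage against median untreated-cell control; Controls: cell-only wells, no compound.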
H69AR inhibit – growth inhibitors of human H69AR lung tumor cells | viability, % at 10 µM | 85,000 tested, 6% active | H69AR lung tumor viability, ATP luminescence, 72 h; active compounds read low;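 active means viability at or below 40%; inactive means viability above 40%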;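 further: multidrug resistant small cell line overexpressing MRP-1 efflux transporter; 100% = mean luminescence of untreated control wells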
HUVEC prolif 384 – human endothelial cell proliferation inhibition; HUVEC proliferation, CellTiter-Glo luminescence, 72 h; active compounds read low; viability, % at 10 µM (by protocol); 86,000 tested, 1.1% active; AID 648;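 active means viability at or below 30%; inactive means viability above 30%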;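 further: 100% = median luminescence of DMSO-only cell control wells on each plate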
Starred values were filed as active, the others as inactive; . = no result given.

SMILES	Jurkat viability	Lung fibro prol	H69AR inhibit	HUVEC prolif 384
O=C(CCCc1ccccc1)Nc1cccnc1	.	109	110	97
CNS(=O)(=O)c1cccc(C(=O)OCC(=O)C23CC4CC(CC(C4)C2)C3)c1	.	94	91	82
Cc1sc2nc(SCC(=O)NCc3ccco3)n(C)c(=O)c2c1C	5	100	90	84
COc1ccc2nc(Nc3nc(CSc4nnnn4-c4ccccc4)cc(=O)[nH]3)nc(C)c2c1	.	95	1.7*	3.0*
Cc1cc(C)n(C(C)n2nc(C)cc2C)n1	-7	.	.	.
COC(=O)[C@H](CCSC)NC(=O)NCc1ccc(S(N)(=O)=O)cc1	1	99	1.9*	90
N#Cc1nc(N2CCCC2)nc(N2CCCC2)n1	22	77	85	89
CC(=O)Nc1sc(NC(=O)c2ccc(C)cc2)nc1-c1cccs1	.	91	76	79
COc1ccc2c(c1)OCC1=C2CCC2(C)C(=O)CC=C12 (configuration not stated)	4	93	11*	77
CCOCCOC(=O)c1[nH]c2c(c1C)C(=O)CC(c1ccc(N(C)C)cc1)C2 (configuration not stated)	1	.	.	.
Cc1ccccc1Nc1nnc(SCC(=O)NC(=O)NCc2ccco2)s1	.	93	32*	85
O=C(Nc1ccc2oc(=O)ccc2c1)c1cccnc1Cl	.	109	93	109
CC(=O)Oc1cccc(/C=c2\sc3nc(-c4ccco4)nn3c2=O)c1	-7	93	11*	73
Cc1cccc(-n2nc3c(c2NC(=O)c2ccc(Br)o2)CSC3)c1	.	100	94	93
O=C1CC(c2ccsc2)c2cc3c(cc2N1)OCCO3 (configuration not stated)	4	92	27*	92
COc1cc(NC(=O)Nc2ccccc2)c(OC)cc1NC(=O)CN1CCCCC1	-5	96	41	12*
COc1ccccc1OCCC(=O)OCC(=O)Nc1ncc(Cl)cc1Cl	0	95	71	90
CN1CCc2c(sc3c2C(=O)NC(c2cn(Cc4ccccc4)c4ccccc24)N3)C1 (configuration not stated)	8	53	3.4*	68
CC(=O)Nc1c(C(=O)N2CCCCCC2)cnn1-c1ccccc1Cl	.	101	91	102
CCOc1ccc2nc(NC(=O)COC)sc2c1	.	94	98	83
Cc1cccc(NC(=O)Cn2cnc3sc(C)c(S(=O)(=O)N4CCC(C)CC4)c3c2=O)n1	.	98	85	105
N#Cc1c(-c2ccccc2)cc(C2CC2)nc1N	3	93	84	68
Oc1cc2ccccc2cc1-c1n[nH]c(=S)o1	4	103	46	83
CCOC(=O)C1=C(C)NC(=O)NC1c1ccco1 (configuration not stated)	.	104	97	107
COC(=O)c1ccc(CSc2nc(N3CCOCC3)c3c(c2C#N)CC(C)(C)OC3)o1	.	104	32*	93
SMILES	Jurkat viability	Lung fibro prol	H69AR inhibit	HUVEC prolif 384
CCN1CCN(c2nc(-c3ccccn3)nc3ccccc23)CC1	.	87	62	90
CCCCN(CCCC)S(=O)(=O)c1ccc(NC(=O)Cc2cccs2)cc1	.	90	64	77
CCCCCOC(=O)C1=C(C)N(C)C(=O)NC1c1cc(Br)c(O)c(OC)c1 (configuration not stated)	4	91	112	109
CCOC(=O)CSc1nnc(-c2ccccc2NC(=O)c2ccccc2)o1	-4	93	88	86
C=CCn1cnc2c(c1=O)c1nc3ccccc3nc1n2/N=C/c1cccc(OC)c1	7	92	22*	49
COc1ccc(N2CCn3c2nc2c3c(=O)n(CCc3ccccc3)c(=O)n2C)c(OC)c1	5	98	67	79
Cc1ccc2ccc(C3C(=O)c4ccccc4C3=O)nc2c1	.	56	59	71
Cn1c(=O)c(C(=O)Nc2ncccc2O)c(O)c2ccccc21	.	99	86	98
CCCn1c(=O)c2ccccc2n2c(SCc3nc4ccccc4s3)nnc12	0	.	31*	85
COCCn1c(=O)c2c3c(sc2n(CC(N)=O)c1=O)CCCC3	11	95	97	101
O=C(CN1CCN(S(=O)(=O)c2cc(Cl)ccc2Cl)CC1)Nc1ccc2c(c1)OCCO2	-5	99	35*	92
COc1ccc(-c2n[nH]c(C)c2-c2ccc(Cl)cc2)c(O)c1OC	-6	90	35*	60
CCCCN(CC)S(=O)(=O)c1ccc(C(=O)Nc2nnc(-c3cccs3)o2)cc1	101*	62	35*	5.0*
CCCCCC(=O)O[C@]1(C(C)=O)CC[C@H]2[C@@H]3CCC4=CC(=O)CC[C@]4(C)[C@H]3CC[C@@]21C	.	85	4.8*	71
Cn1c(=O)c2c(nc(Oc3ccc4c(c3)OCO4)n2Cc2ccc(Cl)cc2)n(C)c1=O	4	.	12*	12*
Cc1ccc(Cl)cc1N1CCN(C(=O)c2cn(C)c(=O)c3c2c2ccccc2n3C)CC1	13	55	3.4*	33
O=C(CN(C(=O)CCC(=O)Nc1ccccn1)c1ccc2c(c1)OCCO2)NCCc1ccccc1	-1	90	7.0*	68
CCOC(=O)C(C(=O)Nc1ccc(C)cc1)C1CCCCC1 (configuration not stated)	.	89	23*	80
C=CCC(Nc1ccccc1)C12C=CC(O1)C(C(=O)OC)=C2C(=O)OC (configuration not stated)	.	3.1*	1.0*	45
Cn1c(=O)n(C)c2cc(NS(=O)(=O)c3ccc4c(c3)CCCC4)ccc21	39*	86	56	71
CCOc1cc2[nH]c(=S)n(CCC(=O)N3CCc4ccccc4C3)c(=O)c2cc1OCC	.	78	28*	77
c1coc(-c2nc(-c3ccco3)c(-c3ccco3)nc2-c2ccco2)c1	.	84	27*	69
CCCS(=O)(=O)N1CCN(C(=O)COc2ccc(OC)cc2)CC1	.	101	88	97
O=C(NCc1ccco1)c1nn2c(C(F)(F)F)cc(-c3cccs3)nc2c1Br	.	79	32*	66
CCOC(=O)/C(=N\Nc1ccc(OC)cc1)c1csc(Nc2ccccc2)n1	.	108	24*	84
SMILES	Jurkat viability	Lung fibro prol	H69AR inhibit	HUVEC prolif 384
C=CCNC(=O)CSc1nnc(-c2cccs2)o1	.	86	38*	98
C=CCN1CCN(C(c2cc(OC)ccc2OC)c2nnnn2CC2CCCO2)CC1 (configuration not stated)	1	106	88	98
COc1ccc(N2CCN(C(=O)c3c(-c4ccccc4)noc3C)CC2)cc1	-13	96	106	106
COc1cccc(N2CCN(S(=O)(=O)c3ccc4nc(-c5ccccc5)[nH]c4c3)CC2)c1	11	97	13*	60
COc1c(Br)cc(Br)cc1/C=N/n1c(C)nnc1C	8	71	25*	59
O=C(Nc1cccnc1)c1ccc(Oc2ccccc2)cc1	-7	11*	95	98
CCOC(=O)c1[nH]c2ccc(OC)cc2c1NC(=O)OC	6	105	93	81
COC(=O)c1ccccc1NC(=O)c1ccc(-c2ccccc2F)o1	0	68	13*	36
